How the values were obtained:
PPARγ = biological target: T1, PPARγ (Homo sapiens, UniProt P37231); assay: Cell-based PPARγ transactivation assay; details: for Maximal efficacy: compared to the reference full agonist (2, MRL20); for EC50: read-out: Cell-based EC50, Cos-1 cells, 3xPPRE luciferase reporter, full-length PPARγ, 24 h, dose-response
T1 sequence (P37231 1-505): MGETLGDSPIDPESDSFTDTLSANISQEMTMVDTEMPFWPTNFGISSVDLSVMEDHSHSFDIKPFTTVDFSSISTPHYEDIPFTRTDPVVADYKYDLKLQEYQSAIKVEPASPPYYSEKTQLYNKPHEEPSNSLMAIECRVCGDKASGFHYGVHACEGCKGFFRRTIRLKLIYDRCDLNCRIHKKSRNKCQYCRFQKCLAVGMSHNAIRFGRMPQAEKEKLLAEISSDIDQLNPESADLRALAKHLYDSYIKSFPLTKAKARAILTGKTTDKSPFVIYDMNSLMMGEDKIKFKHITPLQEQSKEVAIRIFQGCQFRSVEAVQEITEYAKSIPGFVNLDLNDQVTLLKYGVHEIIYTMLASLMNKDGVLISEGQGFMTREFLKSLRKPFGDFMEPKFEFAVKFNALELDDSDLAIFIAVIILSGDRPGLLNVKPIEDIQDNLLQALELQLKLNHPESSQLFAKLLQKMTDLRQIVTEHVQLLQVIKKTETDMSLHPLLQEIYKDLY
Summary of the method: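 Cos-1 cells, trypsinized, bulk reverse-transfected 24 h (FuGene6, lipid:DNA 3:1; DMEM + 10% FBS) with 1.5 μg 3xPPRE luciferase reporter plus 1.5 μg full-length PPARγ (pSport6). Replated at 10,000 cells/well, 4 h at 37°C, 5% CO2. Ten-point serial dilution, 5 μM – 200 pM, in triplicate, then 24 h. One-step luciferase reagent, luminescence read. Activity taken as fold over DMSO. Partial and full agonist controls, DMSO negative. EC50 from curve fit.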

PPARγ LBD = biological target: T2, PPARγ LBD (Homo sapiens, UniProt P37231); assay: Fluorescence polarization; type: binding; details: read-out: FP Assay IC50; recombinant PPARγ LBD, 5 nM Fluoromone Green ligand, 25°C, 2 hours
T2 sequence (P37231 238-503 limits assumed): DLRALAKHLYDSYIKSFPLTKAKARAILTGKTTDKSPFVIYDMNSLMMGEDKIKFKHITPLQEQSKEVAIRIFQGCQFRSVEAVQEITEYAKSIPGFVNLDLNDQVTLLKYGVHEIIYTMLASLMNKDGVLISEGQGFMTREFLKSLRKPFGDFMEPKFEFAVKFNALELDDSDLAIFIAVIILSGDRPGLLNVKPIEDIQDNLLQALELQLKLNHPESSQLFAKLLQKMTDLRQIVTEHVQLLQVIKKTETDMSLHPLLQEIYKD
Summary of the method: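 Competitive FP binding run per kit instructions. 20 ng recombinant PPARγ LBD plus 5 nM Fluoromone Green probe, mixed with an equal volume of screening buffer holding DMSO or test compound. Incubated 2 h at 25°C. Polarization read at 485 nm excitation and 535 nm emission. Rosiglitazone used as positive competitor. IC50 from dose-response curve fit.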

Maximal efficacy (PPARγ) [%]	EC50 (PPARγ) [nM]	IC50 (PPARγ LBD) [nM]	Compound
64.11	181	173	CCn1cnc2c1c(=O)n(Cc1cccc([N+](=O)[O-])c1)c(=O)n2Cc1ccccc1 [Compound 4]
44.71	1200	2000	CC(=O)N1N=C(c2ccccc2)CC1c1cn(Cc2ccccc2)c2ccccc12 (stereo not drawn) [Compound 5]
37.04	1200	3000	CCOc1ccc2nc(N3C(=O)C(O)=C(C(=O)c4ccco4)C3c3ccco3)sc2c1 (stereo not drawn) [Compound 6]
41.14	5000	5000	COc1ccc2nc(N3C(=O)C(O)=C(C(=O)c4ccco4)C3c3ccc(C)o3)sc2c1 (stereo not drawn) [Compound 7]
45.76	18000	22000	Cc1ccc2nc(N3C(=O)C(O)=C(C(=O)c4ccc(C)o4)C3c3ccco3)sc2c1 (stereo not drawn) [Compound 8]

Compound	Maximal efficacy (PPARγ) [%]	EC50 (PPARγ) [nM]	IC50 (PPARγ LBD) [nM]
COc1ccc(-c2nn(-c3ccccc3)cc2/C=C2/SC(=S)N(CCC(=O)O)C2=O)c(C)c1 [Compound 3]	44.41	283	152

Reference: paper PMC3517154 (ChemMedChem, 2011)
